{"data": "Experimental data from different studies", "gyrB": "DNA gyrase subunit B (gyrB, Escherichia coli, UniProt P0AES6)", "Melanocortin receptor 5": "Melanocortin receptor 5 (Mus musculus, UniProt P41149)", "Adora1": "Adenosine receptor A1 (Adora1, Rattus norvegicus, UniProt P25099)", "CA9": "Carbonic anhydrase 9 (CA9, Homo sapiens, UniProt Q16790)"}
{"SMILES": "CNc1cccc2cc(C(=O)NCCc3cccc(C(=O)O)c3)c(=O)[nH]c12", "target": "gyrB", "observed": "binding", "technique": "ITC", "quantity": "Kd", "result": "23 nM"}
{"SMILES": "N=C(N)NCCC[C@H](NC(=O)[C@H](CC(=O)O)NC(=O)[C@@H](N)Cc1c[nH]c2ccccc12)C(=O)N[C@@H](Cc1ccccc1)C(=O)NCC(=O)O", "target": "Melanocortin receptor 5", "observed": "reporter gene", "action": "agonist", "quantity": "EC50", "result": "> 100000 nM"}
{"SMILES": "CCC(C)N1CCCn2c1nc1c2c(=O)n(C)c(=O)n1C (stereo not drawn)", "target": "Adora1", "observed": "ligand displacement", "technique": "radioligand", "setting": "cell membranes", "quantity": "Ki", "result": "≥ 25000 nM"}
{"SMILES": "NS(=O)(=O)c1cccc(NC(=O)CCN2CCC(c3cccc4[nH]ccc34)CC2)c1", "target": "CA9", "observed": "enzyme activity", "action": "inhibitor", "quantity": "IC50", "result": "11000 nM"}
{"SMILES": "Cc1cnc(-c2ccc(-c3ccc(NC(=O)Nc4c(F)cc(F)cc4F)cc3F)c3c2C(=O)NC3)[nH]1", "target": "Serine/threonine-protein kinase 26 (STK26, Homo sapiens, UniProt Q9P289)", "observed": "binding", "technique": "competition with immobilised ligand", "quantity": "Kd", "result": "8.2 nM"}
{"SMILES": "CCCCn1c(=O)c2[nH]c(C34CC5CC(CC3C5)C4)nc2n(CCCO)c1=O", "target": "Adora1", "observed": "ligand displacement", "technique": "radioligand", "setting": "cell membranes", "quantity": "Ki", "result": "0.368 nM"}
{"SMILES": "CNC(=O)c1ccc(NC(=O)Nc2nc(CC(=O)Nc3ccc(S(N)(=O)=O)cc3)cs2)cc1", "target": "CA9", "observed": "enzyme activity", "action": "inhibitor", "quantity": "IC50", "result": "29.5 nM"}
{"SMILES": "CSCC[C@H](NC(=O)[C@@H](NC(=O)[C@@H](N)Cc1ccc(O)cc1)C(C)C)C(=O)NCC(=O)N[C@@H](Cc1c[nH]cn1)C(=O)N[C@@H](Cc1ccccc1)C(=O)N[C@@H](CCCNC(=N)N)C(=O)N[C@@H](Cc1c[nH]c2ccccc12)C(=O)N[C@@H](CC(=O)O)C(=O)N[C@@H](CCCNC(=N)N)C(=O)O", "target": "Melanocortin receptor 5", "observed": "reporter gene", "action": "agonist", "quantity": "EC50", "result": "62 nM"}
{"SMILES": "Cc1ccc(C)c(OCCCC(C)(C)C(=O)O)c1", "target": "Peroxisome proliferator-activated receptor alpha (Ppara, Mus musculus, UniProt P23204)", "observed": "reporter gene", "action": "agonist", "technique": "luciferase", "quantity": "EC50", "result": "111000 nM"}
{"SMILES": "O=C(Nc1ccc(N2C(=O)c3ccccc3C2=O)c(Cl)c1)c1ncccc1O", "target": "Metabotropic glutamate receptor 4 (GRM4, Homo sapiens, UniProt Q14833)", "observed": "calcium signal", "action": "agonist", "quantity": "EC50", "result": "130 nM"}
{"SMILES": "NS(=O)(=O)c1ccc(NC(=O)NCc2cccc(NC(=O)C3CC3)c2)cc1", "target": "CA9", "observed": "enzyme activity", "action": "inhibitor", "quantity": "IC50", "result": "55 nM"}
{"SMILES": "CSCC[C@H](NC(=O)[C@@H](NC(=O)[C@@H](N)Cc1ccc(O)cc1)C(C)C)C(=O)NCC(=O)N[C@@H](Cc1c[nH]cn1)C(=O)N[C@@H](Cc1ccccc1)C(=O)O", "target": "Melanocortin receptor 5", "observed": "reporter gene", "action": "agonist", "quantity": "EC50", "result": "> 100000 nM"}
{"SMILES": "CC(C)CC(C)N1CCCn2c1nc1c2c(=O)n(C)c(=O)n1C (stereo not drawn)", "target": "Adora1", "observed": "ligand displacement", "technique": "radioligand", "setting": "cell membranes", "quantity": "Ki", "result": "> 25000 nM"}
{"SMILES": "N=C(N)NCCC[C@H](NC(=O)[C@H](CC(=O)O)NC(=O)[C@H](Cc1c[nH]c2ccccc12)NC(=O)[C@H](CCCNC(=N)N)NC(=O)[C@@H](N)Cc1ccccc1)C(=O)N[C@@H](Cc1ccccc1)C(=O)NCC(=O)O", "target": "Melanocortin receptor 5", "observed": "reporter gene", "action": "agonist", "quantity": "EC50", "result": "13500 nM"}
{"SMILES": "CC(C)CC(=O)Nc1ccc(NC2CC(=O)N(c3cccc(S(N)(=O)=O)c3)C2=O)cc1 (stereo not drawn)", "target": "CA9", "observed": "enzyme activity", "action": "inhibitor", "quantity": "IC50", "result": "40.7 nM"}
{"SMILES": "CSCC[C@H](NC(=O)[C@@H](NC(=O)[C@@H](N)Cc1ccc(O)cc1)C(C)C)C(=O)NCC(=O)O", "target": "Melanocortin receptor 5", "observed": "reporter gene", "action": "agonist", "quantity": "EC50", "result": "> 100000 nM"}
{"SMILES": "CNc1cccc2cc(C(=O)NCCc3ccc(C(=O)O)cc3)c(=O)[nH]c12", "target": "gyrB", "observed": "binding", "technique": "ITC", "quantity": "Kd", "result": "23 nM"}
{"SMILES": "CCS(=O)(=O)Nc1ccc(Nc2c3ccccc3nc3cc(NC(=O)CCCC[C@@H]4SC[C@@H]5NC(=O)N[C@@H]54)ccc23)c(OC)c1", "target": "Lymphocyte antigen 6K (Homo sapiens, UniProt Q17RY6)", "observed": "binding", "technique": "SPR", "quantity": "Kd", "result": "4700 nM"}
{"SMILES": "CNc1cccc2cc(C(=O)NCc3ccc(C(=O)O)cc3)c(=O)[nH]c12", "target": "gyrB", "observed": "binding", "technique": "ITC", "quantity": "Kd", "result": "9.3 nM"}
{"SMILES": "CC(=O)Nc1cccc2c1CC(C)N2Cc1ccoc1C(=O)Nc1ccc(S(N)(=O)=O)cc1 (stereo not drawn)", "target": "CA9", "observed": "enzyme activity", "action": "inhibitor", "quantity": "IC50", "result": "37.2 nM"}
{"SMILES": "CN(Cc1ccc(C(=O)O)cc1NC(=O)c1cc2ccccc2[nH]c1=O)C1CCCCC1", "target": "gyrB", "observed": "binding", "technique": "ITC", "quantity": "Kd", "result": "3900 nM"}
{"SMILES": "NS(=O)(=O)c1ccc(NC(=S)N2CCN(C(=O)c3ccco3)CC2)cc1", "target": "CA9", "observed": "enzyme activity", "action": "inhibitor", "quantity": "IC50", "result": "37.2 nM"}
{"SMILES": "Cc1cc2nc3c(=O)[nH]c(=O)nc-3n(C[C@H](O)[C@H](O)[C@H](O)COP(=O)(O)OP(=O)(O)OC[C@H]3O[C@@H](n4cnc5c(N)ncnc54)[C@H](O)[C@@H]3O)c2cc1C", "target": "RNA-binding protein 14 (Homo sapiens, UniProt Q96PK6)", "observed": "binding", "setting": "lysate", "quantity": "Kd", "result": "32 nM"}
{"SMILES": "Cc1nn(-c2ccccc2)c(C)c1C1COCCN1C(=O)c1ccc(Cl)c(S(N)(=O)=O)c1 (stereo not drawn)", "target": "CA9", "observed": "enzyme activity", "action": "inhibitor", "quantity": "IC50", "result": "155 nM"}
{"SMILES": "N=C(N)NCCC[C@H](NC(=O)[C@H](CC(=O)O)NC(=O)[C@H](Cc1c[nH]c2ccccc12)NC(=O)[C@H](CCCNC(=N)N)NC(=O)[C@H](Cc1ccccc1)NC(=O)[C@@H](N)Cc1c[nH]cn1)C(=O)N[C@@H](Cc1ccccc1)C(=O)NCC(=O)O", "target": "Melanocortin receptor 5", "observed": "reporter gene", "action": "agonist", "quantity": "EC50", "result": "760 nM"}
{"SMILES": "CC(NC(=O)C(C)N1CCN(C(=O)c2cccc(O)c2)CC1)c1ccc(S(N)(=O)=O)cc1 (stereo not drawn)", "target": "CA9", "observed": "enzyme activity", "action": "inhibitor", "quantity": "IC50", "result": "750 nM"}
{"SMILES": "O=S(=O)(NCCNC/C=C/c1ccc(Br)cc1)c1cccc2cnccc12", "target": "Serine/threonine-protein kinase N1 (PKN1, Homo sapiens, UniProt Q16512)", "observed": "enzyme activity", "action": "inhibitor", "quantity": "IC50", "result": "155 nM"}
